Experiments:
[1] = species: Homo sapiens; test: Direct inhibition of the IgE-Germ line promoter (IGE-GLP-RGA) activity which is responsible in synthesis of IgE in human splenocytes; format: functional
Summary of the method: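 BL2 B-cells were stably transfected with luciferase under a 630 bp IgE-germline promoter fragment and selected in G418. Cells were lysed for dual-luciferase readout in duplicates, and IC₅₀ came from a logistic fit.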

[2] = system: B-cell; test: Antiproliferative effects in the human B-cell line transfected with a plasmid in which luciferase gene is under the control of a 630bp, involved in the IL-4 response which induces IgE-GLP activity.; format: functional, cell-based
Summary of the method: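 Viability of the stably transfected BL2 luciferase-reporter clone was measured in cultures run in parallel with the reporter assay. Intact mitochondria were quantified in duplicates, and half-maximal inhibition came from a logistic fit.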

[3] = biological target: Epidermal growth factor receptor (Homo sapiens, UniProt P00533); test: Inhibition of EGF-induced Tyrosine phosphorylation in A431 cells expressing EGF-R
Epidermal growth factor receptor, sequence (P00533 whole entry): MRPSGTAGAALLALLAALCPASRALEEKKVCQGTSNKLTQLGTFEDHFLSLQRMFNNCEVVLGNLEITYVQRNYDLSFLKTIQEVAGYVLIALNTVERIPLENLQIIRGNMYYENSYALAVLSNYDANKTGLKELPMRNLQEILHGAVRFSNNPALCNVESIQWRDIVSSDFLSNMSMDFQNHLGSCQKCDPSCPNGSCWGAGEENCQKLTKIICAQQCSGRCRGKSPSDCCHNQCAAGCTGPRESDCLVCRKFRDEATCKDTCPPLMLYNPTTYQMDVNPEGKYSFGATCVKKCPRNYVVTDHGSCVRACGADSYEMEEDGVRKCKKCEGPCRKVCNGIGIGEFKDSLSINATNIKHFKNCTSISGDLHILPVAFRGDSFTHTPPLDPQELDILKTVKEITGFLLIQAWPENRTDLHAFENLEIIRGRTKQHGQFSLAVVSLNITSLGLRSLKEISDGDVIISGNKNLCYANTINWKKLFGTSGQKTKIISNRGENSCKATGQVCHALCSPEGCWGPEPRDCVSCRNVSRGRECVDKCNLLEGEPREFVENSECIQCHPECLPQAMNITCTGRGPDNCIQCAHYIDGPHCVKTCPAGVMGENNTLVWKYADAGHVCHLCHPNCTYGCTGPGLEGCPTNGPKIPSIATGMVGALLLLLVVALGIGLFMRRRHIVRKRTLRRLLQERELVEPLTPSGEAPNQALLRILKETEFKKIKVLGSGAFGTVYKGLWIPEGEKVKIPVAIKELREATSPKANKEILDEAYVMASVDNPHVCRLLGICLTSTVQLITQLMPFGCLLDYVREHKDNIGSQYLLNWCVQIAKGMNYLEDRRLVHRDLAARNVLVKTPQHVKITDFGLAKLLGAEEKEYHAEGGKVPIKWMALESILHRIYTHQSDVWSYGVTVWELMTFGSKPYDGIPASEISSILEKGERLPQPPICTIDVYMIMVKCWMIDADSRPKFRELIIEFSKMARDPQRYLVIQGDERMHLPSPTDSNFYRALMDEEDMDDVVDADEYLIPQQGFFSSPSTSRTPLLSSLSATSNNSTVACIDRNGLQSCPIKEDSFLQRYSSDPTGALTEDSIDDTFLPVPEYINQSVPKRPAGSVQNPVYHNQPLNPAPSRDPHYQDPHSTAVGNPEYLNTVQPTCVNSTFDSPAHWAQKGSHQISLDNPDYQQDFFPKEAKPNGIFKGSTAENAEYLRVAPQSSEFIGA

Row | Compound | IC50 [1] [nM] | IC50 [2] [nM] | IC50 [3] [nM]
1 | Cc1csc2ncnc(N[C@@H](C)c3ccccc3)c12 | 130 | 1480 | –
2 | Cc1cc(N[C@@H](C)c2ccccc2)nc(N)n1 | > 2000 | > 2000 | –
3 | C[C@H](Nc1ncnc2sccc12)c1ccccc1 | 370 | > 2000 | –
4 | c1ccc(CNc2ncnc3ccccc23)cc1 | > 2000 | > 2000 | –
5 | Cc1cc2c(N[C@@H](C)c3ccccc3)[nH]cnc-2n1 | > 2000 | > 2000 | –
6 | C[C@H](Nc1ncnc2ccccc12)c1ccccc1 | 127 | > 2000 | –
7 | Cc1ccc([C@H](C)Nc2ncnc3ccccc23)cc1 | 46 | > 2000 | –
8 | C[C@H](Nc1ccnc2ccccc12)c1ccccc1 | 701 | > 2000 | –
9 | COc1ccc([C@H](C)Nc2ncnc3ccccc23)cc1 | 45 | > 2000 | –
10 | C[C@H](Nc1nccc2ccccc12)c1ccccc1 | > 2000 | > 2000 | –
11 | CC[C@H](Nc1ncnc2ccccc12)c1ccccc1 | 147 | > 2000 | –
12 | C[C@H](Nc1[nH]cnc2c3ccccc3nc1-2)c1ccccc1 | – | – | 50
13 | C[C@@H](Nc1ncnc2ccccc12)c1ccc2ccccc2c1 | > 2000 | > 2000 | –
14 | Cc1cc(N[C@@H](C)c2ccccc2)c2ccccc2n1 | > 2000 | > 2000 | –
15 | COc1cccc([C@H](C)Nc2ncnc3ccccc23)c1 | 23 | > 2000 | –
16 | C[C@@H](Nc1ncnc2ccccc12)C1CCCCC1 | > 2000 | > 2000 | –
17 | Cc1csc2c(N[C@@H](C)c3ccccc3)ncnc12 | > 2000 | > 2000 | –
18 | c1ccc2c(c1)CC[C@@H]2Nc1ncnc2ccccc12 | > 2000 | > 2000 | –
19 | c1ccc2c(c1)CC[C@H]2Nc1ncnc2ccccc12 | 1020 | > 2000 | –
20 | c1ccc(Nc2ncnc3ccccc23)cc1 | > 2000 | > 2000 | –
21 | CSc1nccc(N[C@@H](C)c2ccccc2)n1 | 931 | > 2000 | –
22 | C[C@@H](Nc1ncnc2ccccc12)c1ccccc1 | > 2000 | > 2000 | –
23 | C[C@H](Nc1ncnc2ccccc12)c1ccc2ccccc2c1 | 14 | 1630 | –
24 | C[C@H](Nc1ncnc2ccccc12)C1CCCCC1 | 81 | > 2000 | –
25 | OC[C@H](Nc1ncnc2ccccc12)c1ccccc1 | 149 | > 2000 | –
26 | C[C@H](Nc1ncnc2ccccc12)c1ccc(Br)cc1 | 72 | > 2000 | –
27 | COc1cc2ncnc(N[C@@H](C)c3ccccc3)c2cc1OC | > 2000 | > 2000 | –
28 | C[C@H](Nc1ncnc2ccsc12)c1ccccc1 | > 2000 | > 2000 | –
29 | C[C@H](Nc1[nH]cnc2ncnc1-2)c1ccccc1 | > 2000 | > 2000 | –
30 | CC(c1ccccc1)N(C)c1ncnc2ccccc12 (centres undefined) | > 2000 | > 2000 | –

Reference: ChEMBL document CHEMBL1134586, “S(+)-4-(1-Phenylethylamino)quinazolines as inhibitors of human immunoglobulin E synthesis: potency is dictated by stereochemistry and atomic point charges at N-1” (J Med Chem, 2001)
